Measurements from ChEMBL document CHEMBL1152882, “Optimization of novel di-substituted cyclohexylbenzamide derivatives as potent 11 beta-HSD1 inhibitors” (Bioorg Med Chem Lett, 2009).

How the values were obtained:
[1] = biological target: T1, Nuclear receptor subfamily 1 group I member 2 (Homo sapiens, UniProt O75469); experiment: Activation of human PXR expressed in human HepG2 cells at 2 uM by luciferase reporter gene assay relative to rifampin; assay type: cell-based; settings: hepg2, 2 µM
T1 sequence (O75469 whole entry): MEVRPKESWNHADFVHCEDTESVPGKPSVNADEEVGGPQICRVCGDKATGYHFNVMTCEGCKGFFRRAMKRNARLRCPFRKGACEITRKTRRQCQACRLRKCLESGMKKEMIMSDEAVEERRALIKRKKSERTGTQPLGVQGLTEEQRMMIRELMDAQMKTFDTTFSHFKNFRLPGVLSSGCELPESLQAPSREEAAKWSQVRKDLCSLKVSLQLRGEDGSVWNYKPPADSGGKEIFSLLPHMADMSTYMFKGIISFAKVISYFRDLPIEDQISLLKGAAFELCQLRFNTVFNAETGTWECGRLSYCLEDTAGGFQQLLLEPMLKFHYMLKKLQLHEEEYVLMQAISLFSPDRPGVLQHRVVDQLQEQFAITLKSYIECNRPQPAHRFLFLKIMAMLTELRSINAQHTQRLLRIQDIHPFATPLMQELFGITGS
Method in brief: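 Transactivation was measured in HepG2 cells transfected with a luciferase reporter construct driven by human PXR cDNA. Luciferase activity was read by chemiluminescence and expressed as percent of the rifampin control.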

HeLa = experiment: Cytotoxicity against human HeLa cells after 72 hrs by alamar blue assay
[2] = Metabolic stability in human liver microsomes assessed as compound turnover after 30 mins; assay type: ADME, Microsome; settings: read-out: Activity
[3] = Metabolic stability in rat liver microsomes assessed as compound turnover after 30 mins; assay type: ADME, Microsome; settings: read-out: Activity
[4] = biological target: 11-beta-hydroxysteroid dehydrogenase 1 (Homo sapiens, UniProt P28845); experiment: Inhibition of FLAG-tagged full length human 11beta-HSD1 expressed in baculovirus-infected Trichoplusia ni Hi5 cells assessed as reduction of [3H]cortisone to [3H]cortisol by scintillation proximity assay in presence of NADPH; assay type: cell-based, BTI-TN-5B1-4
[5] = AUC in rat at 2 mg/kg, po; assay type: ADME, organism-based; parameters: dose 2 mg/kg, route oral; settings: plasma
Method in brief: (§1)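 Single-dose PK: intravenous dose 0.5 or 0.7 mg/kg (footnotes a, b), oral dose 2.0 mg/kg. Reported parameters are iv clearance (L/h/kg), Vdss (L/kg), oral AUC and % oral bioavailability.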

[6] = Clearance in rat at 0.7 mg/kg, iv and 2 mg/kg, po; assay type: ADME, organism-based; settings: in vivo; method in brief: as §1
[7] = Volume of distribution at steady state in rat at 0.7 mg/kg, iv and 2 mg/kg, po; assay type: ADME, organism-based; settings: in vivo, read-out: Vdss; method in brief: as §1
[8] = Bioavailability in rat at 0.7 mg/kg, iv and 2 mg/kg, po; assay type: ADME, organism-based; settings: in vivo; method in brief: as §1
[9] = AUC in cynomolgus monkey at 2 mg/kg, po; assay type: ADME, organism-based, Macaca fascicularis; parameters: dose 2 mg/kg, route oral; settings: plasma; method in brief: as §1
[10] = Clearance in cynomolgus monkey at 0.5 mg/kg, iv and 2 mg/kg, po; settings: in vivo
[11] = Bioavailability in cynomolgus monkey at 0.5 mg/kg, iv and 2 mg/kg, po; settings: in vivo
[12] = Volume of distribution at steady state in cynomolgus monkey at 0.5 mg/kg, iv and 2 mg/kg, po; settings: in vivo, read-out: Vdss
[13] = Clearance in rat at 0.5 mg/kg, iv and 2 mg/kg, po; assay type: ADME, organism-based; settings: in vivo; method in brief: as §1
[14] = Volume of distribution at steady state in rat at 0.5 mg/kg, iv and 2 mg/kg, po; assay type: ADME, organism-based; settings: in vivo, read-out: Vdss; method in brief: as §1
[15] = Bioavailability in rat at 0.5 mg/kg, iv and 2 mg/kg, po; assay type: ADME, organism-based; settings: in vivo; method in brief: as §1
[16] = Clearance in cynomolgus monkey at 0.5 mg/kg, iv and 2 mg/kg, po; assay type: ADME, organism-based, Macaca fascicularis; settings: in vivo; method in brief: as §1
[17] = Volume of distribution at steady state in cynomolgus monkey at 0.5 mg/kg, iv and 2 mg/kg, po; assay type: ADME, organism-based, Macaca fascicularis; settings: in vivo, read-out: Vdss; method in brief: as §1
[18] = Bioavailability in cynomolgus monkey at 0.5 mg/kg, iv and 2 mg/kg, po; assay type: ADME, organism-based, Macaca fascicularis; settings: in vivo; method in brief: as §1
[19] = biological target: 11-beta-hydroxysteroid dehydrogenase 1 (Rattus norvegicus, UniProt P16232); experiment: Inhibition of rat 11beta-HSD1
Method in brief: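 Biochemical assay using baculovirus-produced recombinant full-length rat 11β-HSD1 with NADPH as cofactor. Substrate is [3H]cortisone. The [3H]-cortisol formed is captured by anti-cortisol monoclonal antibody SPA beads and quantified by scintillation. IC50 is from dose-response curve fitting of at least duplicate samples.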

[20] = Fraction unbound in human serum by ultracentrifugation assay; assay type: ADME, cell-free
Method in brief: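 Human protein binding was measured with separation by ultracentrifugation and reported as fraction unbound.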

Rattus norvegicus = experiment: Inhibition of 11beta-HSD1 in epididymal fat tissue of po dosed Sprague-Dawley rat assessed as reduction in [3H]cortisol production after 2 hrs by scintillation proximity assay; settings: Adipose tissue
[21] = Tmax in po dosed Sprague-Dawley rat; assay type: ADME, organism-based; settings: in vivo
Cynomolgus monkey = experiment: cells; settings: Macaca fascicularis, Adipose tissue

Sequence of 11-beta-hydroxysteroid dehydrogenase 1 (Homo sapiens, UniProt P28845) (P28845 whole entry): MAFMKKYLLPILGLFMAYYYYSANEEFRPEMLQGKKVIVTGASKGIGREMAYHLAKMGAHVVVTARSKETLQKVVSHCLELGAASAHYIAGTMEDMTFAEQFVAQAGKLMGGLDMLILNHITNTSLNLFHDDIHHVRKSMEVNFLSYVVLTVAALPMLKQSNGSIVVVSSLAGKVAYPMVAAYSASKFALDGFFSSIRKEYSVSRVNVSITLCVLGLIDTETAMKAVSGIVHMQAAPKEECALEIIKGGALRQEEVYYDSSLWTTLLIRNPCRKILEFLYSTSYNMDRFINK
Sequence of 11-beta-hydroxysteroid dehydrogenase 1 (Rattus norvegicus, UniProt P16232) (P16232 whole entry): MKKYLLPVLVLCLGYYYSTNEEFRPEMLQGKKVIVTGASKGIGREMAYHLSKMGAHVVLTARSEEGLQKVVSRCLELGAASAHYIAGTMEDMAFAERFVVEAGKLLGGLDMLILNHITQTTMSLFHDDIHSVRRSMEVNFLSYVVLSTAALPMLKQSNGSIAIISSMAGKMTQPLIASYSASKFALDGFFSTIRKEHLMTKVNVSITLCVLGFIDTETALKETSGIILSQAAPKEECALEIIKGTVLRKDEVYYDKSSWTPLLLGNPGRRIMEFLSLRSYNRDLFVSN

Activity [1] [%]	metabolised at 0.5 h [2] [%]	metabolised at 0.5 h [3] [%]	Structure (SMILES)	IC50 (HeLa) [µM]	also measured
7.6	< 5	14	C[C@@](O)(c1ccc(C(=O)N(C2CC2)[C@H]2CC[C@](C#N)(c3ccccn3)CC2)cc1)C(F)(F)F	> 10	
< 3.4	10	69	CC(C)[C@]1(O)CC[C@@H](N(C(=O)c2ccc([C@](C)(O)C(F)(F)F)cc2)C2CC2)CC1	> 10	
11	< 5		C[C@](O)(c1ccc(C(=O)N(C2CC2)[C@H]2CC[C@H](c3ccc(C#N)cc3)CC2)cc1)C(F)(F)F	1.1	IC50 [4]: 0.00076 µM
< 5	6.8	< 5	C[C@](O)(c1ccc(C(=O)N(C2CC2)[C@H]2CC[C@](C#N)(c3ccc(C#N)cc3)CC2)cc1)C(F)(F)F	> 10	
< 5	15	> 95	C[C@](O)(c1ccc(C(=O)N(C2CC2)[C@H]2CC[C@@](O)(c3ccccc3)CC2)cc1)C(F)(F)F	> 10	
6.3	6.9	95	C[C@@](O)(c1ccc(C(=O)N(C2CC2)[C@H]2CC[C@@](C#N)(c3ccccn3)CC2)cc1)C(F)(F)F	> 10	
< 5	< 10	< 10	C[C@](O)(c1ccc(C(=O)N(C2CC2)[C@H]2CC[C@](C#N)(C3CC3)CC2)cc1)C(F)(F)F	> 10	AUC [5]: 4100 ng·h/mL; clearance [6]: 3.17 mL/min/kg; Vd [7]: 2.2 L/kg; bioavailability [8]: 40%; AUC [9]: 1000 ng·h/mL; clearance [10]: 1.55 mL/min/kg; bioavailability [11]: 5%; Vd [12]: 1.9 L/kg
38	94		C[C@](O)(c1ccc(C(=O)N(C2CC2)[C@H]2CC[C@@H](c3cccnc3)CC2)cc1)C(F)(F)F	> 10	IC50 [4]: 0.0016 µM
6.1	< 5	< 5	C[C@](O)(c1ccc(C(=O)N(C2CC2)[C@H]2CC[C@](O)(c3ccccn3)CC2)cc1)C(F)(F)F	> 10	
< 5	< 5	< 5	C[C@](O)(c1ccc(C(=O)N(C2CC2)[C@H]2CC[C@](O)(c3ccccc3)CC2)cc1)C(F)(F)F	5.1	
< 5	< 5	< 5	C[C@](O)(c1ccc(C(=O)N(C2CC2)[C@H]2CC[C@](O)(c3cccnc3)CC2)cc1)C(F)(F)F	> 10	
< 5	< 5	6	C[C@](O)(c1ccc(C(=O)N(C2CC2)[C@H]2CC[C@](C#N)(c3ccccc3)CC2)cc1)C(F)(F)F	> 10	
75	33		C[C@](O)(c1ccc(C(=O)N(C2CC2)[C@H]2CC[C@@H](c3ccc(C#N)cc3)CC2)cc1)C(F)(F)F	> 10	IC50 [4]: 0.0049 µM
31	< 5		C[C@](O)(c1ccc(C(=O)N(C2CC2)[C@H]2CC[C@H](c3ccccc3)CC2)cc1)C(F)(F)F	> 10	
2.2	< 5		C[C@](O)(c1ccc(C(=O)N(C2CC2)[C@H]2CC[C@H](c3cccnc3)CC2)cc1)C(F)(F)F	2.5	IC50 [4]: 0.0017 µM
5.9	10	43	C[C@](O)(c1ccc(C(=O)N(C2CC2)[C@H]2CC[C@](O)(CC3CC3)CC2)cc1)C(F)(F)F	2.8	
< 5	< 5	7.4	C[C@](O)(c1ccc(C(=O)N(C2CC2)[C@H]2CC[C@](O)(C3CC3)CC2)cc1)C(F)(F)F	> 10	clearance [13]: 4 mL/min/kg; Vd [14]: 2.7 L/kg; AUC [5]: 8900 ng·h/mL; bioavailability [15]: 76%; clearance [16]: 1.83 mL/min/kg; Vd [17]: 1.5 L/kg; AUC [9]: 4700 ng·h/mL; bioavailability [18]: 43%; IC50 [19]: 0.244 µM; fraction unbound [20]: 0.12; ED50 (Rattus norvegicus): 10 mg/kg; Tmax [21]: 2 h; IC50 (Cynomolgus monkey): 0.64 µM
< 5	< 5	35	C[C@](O)(c1ccc(C(=O)N(C2CC2)[C@H]2CC[C@](C#N)(c3cccnc3)CC2)cc1)C(F)(F)F	> 10	
< 5	< 5	< 5	C[C@](O)(c1ccc(C(=O)N(C2CC2)[C@H]2CC[C@@](C)(O)CC2)cc1)C(F)(F)F	> 10	
